A selection follows.
Apaf-1 act: activators of human Apaf-1 apoptosome, primary screen, biochemical, DEVD-Rh110 fluorescence, uHTS | Apaf-1 apoptosome caspase-3 activation; active compounds read low | activity change, negative = activation, % at 20 µM | 330,000 compounds, 0.31% hits;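 active = activity change at or below -40% at 20 µM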
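System: Reconstituted apoptosome of Apaf-1, cytochrome c, caspase-9, procaspase-3 | Reagent: dATP, cytochrome c, and (Z-DEVD)2-Rh110 caspase-3 substrate | Times: 30 min compound preincubation and 50 min reaction, both room temperature | Detection: Caspase-3-released Rh110 fluorescence, 540 nm emission, 480 nm excitation | Measure: Caspase-3 activity via Apaf-1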
Rh110 act interf: Rh110 fluorescence interference by putative Apaf-1 activators, confirmation, artefact control for Apaf-1 activator project, biochemical, 20 µM; shares compounds with Apaf-1 act; AID 504616, 2011; quenched caspase reaction, Ex480/Em540; fluorescence interference (activity change), % at 20 µM, hits read low; 980 tested, under 10 active;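 active = mean activity change at or below -40% when tested at 20 µM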
Apaf-1 act conf: Apaf-1 activators, single-dose retest, confirmation, biochemical, fluorescence, DEVD-Rh110, 20 µM; shares compounds with Apaf-1 act; reconstituted apoptosome caspase-3 activity; active compounds read low; 980 compounds, 5% hits; activity change, negative = activation, % at 20 µM;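 active = mean activity change at or below -40%, meaning activation of 40% or more, at 20 µM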
Apaf1 act interf: fluorescence interference of Apaf-1 activator hits, dose response, artefact control for Apaf-1 activator project. shares compounds with Apaf-1 act. fluorescence interference counterscreen, Apaf-1 activator assay. EC50, µM. 55 tested, under 10 active; call rule not given here
Each line names hits and unclear results; the compound was inactive in the other large screens (follow-up assays come after a bar, where shown).

C#CCOCCOCCOCCNc1nc(N2CCN(C(=O)CCCCCCCCCCNC(=O)[C@H](CO)n3cc(CCCSC)nn3)CC2)nc(N2CCN(C(=O)CCCCCCCCCCNC(=O)[C@H](CCCCN)n3cc(CCO)nn3)CC2)n1	none
CCc1ccc(S(=O)(=O)/N=C2\C=CC(=O)c3ccccc32)cc1	none
COc1ccc(NC(=O)CC2Nc3cccc4cccc(c34)NC2=O)cc1 (stereo unspecified)	none
CCN1CCN(Cc2ccc(NC(=O)c3ccc(C)c(NC(=O)c4csc(-c5ccncc5)n4)c3)cc2C(F)(F)F)CC1	none
C#CCOCCOCCOCCNc1nc(N2CCN(C(=O)CCCCCCCCCCNC(=O)[C@H](CCCCN)n3cc(CCCC(=O)O)nn3)CC2)nc(N2CCN(C(=O)CCCCCCCCCCNC(=O)[C@H](CCCN=C(N)N)n3cc(C[C@@H](C)CC)nn3)CC2)n1	none
COC(=O)CCC(=O)OC1(C)C(=O)C2=CN(CC3CC3)C(c3ccc(OC)cc3)=CC2=C(Br)C1=O (stereo unspecified)	none
Cc1noc(/C=C/c2cccs2)c1S(=O)(=O)N1CCC(C(=O)NCCCN2CCC(C)CC2)CC1	none
C=CC[C@@H](Cc1ccc(F)cc1)C(=O)OC[C@H]1CCCN1C(=O)[C@@H](CC=C)CC(=O)N[C@H](CO)Cc1ccccc1	none
Cc1noc(C)c1S(=O)(=O)N1CCCC(C(=O)NCC2CCCO2)C1 (stereo unspecified)	Apaf-1 act -89 | Rh110 act interf inactive | Apaf-1 act conf inactive
O=C(NCc1cccs1)c1cccnc1C(=O)O	Apaf-1 act -79 | Rh110 act interf inactive | Apaf-1 act conf inactive
c1ccc(C(c2nnnn2C2CCCCC2)N2CCc3ccccc3C2)nc1 (stereo unspecified)	none
O=C1C=C(Nc2ccccc2C(=O)O)c2ccccc2C1=O	none
NC(=O)[C@@H]1CCCNc2c(I)cc([N+](=O)[O-])cc2C(=O)N[C@@H](CCCN=C(N)N)C(=O)N[C@@H](CCCN=C(N)N)C(=O)N1	none
CN(C)CCN(C(=O)c1cccc2ccccc12)c1nc2cc3c(cc2s1)OCO3	none
Cc1cc(C)nc(-n2nc(C)cc2NC(=O)CN2CCc3ccccc3C2)n1	none
COC(=O)c1cc(S(=O)(=O)NCc2cccc(Br)c2)c[nH]1	Apaf-1 act -53.2 | Rh110 act interf inactive | Apaf-1 act conf inactive
Cc1cccc(Oc2nc(-c3ccccn3)nc3ccccc23)c1	Apaf-1 act -553 | Rh110 act interf inactive | Apaf-1 act conf inactive
CCN(CC)CCNC(=O)c1ccc(NC(C)=O)cc1	none
O=C(CCC1N=C2c3ccccc3N=C(SCc3ccc(Cl)cc3)N2C1=O)NCc1ccco1 (stereo unspecified)	none
O=C(N/N=C/c1ccccn1)c1cccc(S(=O)(=O)N2CCCC2)c1	Apaf-1 act -587 | Rh110 act interf inactive | Apaf-1 act conf inactive
Nc1ccc(O)c2ccccc12	none
CCOc1cc(/C=C/C(=O)Nc2ccc(C(=O)NCCN(CC)CC)cc2)ccc1OCC(C)C	none | Apaf1 act interf inactive
O=C1c2ccccc2C(=O)C1(O)O	none
CCOc1cc(/C=C2/C(=O)N(c3ccccc3)N=C2C)ccc1OC(=O)c1cccs1	none
COCCn1c(=S)[nH]c2cc(C(=O)N3CCN(c4cccc(Cl)c4)CC3)ccc2c1=O	Apaf-1 act -324 | Rh110 act interf inactive | Apaf-1 act conf inactive
COc1ccccc1OCC(=O)NCC1CCCN(C(=O)c2ccccc2SC)C1 (stereo unspecified)	none
N#Cc1c(N2CCCC2)nc(N)c2c(N)nc(N3CCCC3)cc12	none
O=C(NCc1cccs1)c1cccc(S(=O)(=O)N2CCCCC2)c1	none
CC(=O)N1CCc2cc(Br)cc(S(=O)(=O)NCCCN3CCCC(C)C3)c21 (stereo unspecified)	Apaf-1 act -41 | Rh110 act interf inactive | Apaf-1 act conf inactive
Cc1ccc(NC(=O)C(C)N2C(=O)C3C4CC(C(Br)C4Br)C3C2=O)cc1 (stereo unspecified)	Apaf-1 act -419 | Rh110 act interf inactive | Apaf-1 act conf inactive
Nc1c(C(=O)NCc2ccc3c(c2)OCO3)c2nc3ccccc3nc2n1CCCN1CCOCC1	none
CC1CCN(C2=C(NS(=O)(=O)c3ccccc3)C(=O)c3ccccc3C2=O)CC1	none
COc1cccc(CN(C)C(=O)c2ccc(C)c(S(=O)(=O)N3CCCCC3)c2)c1	none
COc1ccc(C(=O)Nc2ccc(/C(C)=N/NC(=O)c3ccccc3O)cc2)cc1OC	Apaf-1 act -176 | Rh110 act interf inactive | Apaf-1 act conf inactive
COc1ccc(C(C(=O)NC2CCCC2)N(Cc2ccc(F)cc2)C(=O)c2ccn[nH]2)cc1OC (stereo unspecified)	Apaf-1 act -105 | Rh110 act interf inactive | Apaf-1 act conf inactive
COc1ccc(-c2sc3ccccc3c2-c2ccc(OCCN3CCCCC3)cc2)cc1	none
Cc1ccccc1-n1c(C)nc2ccccc21	Apaf-1 act -75 | Rh110 act interf inactive | Apaf-1 act conf inactive
CN(CCO)C(=O)c1c(NC(=O)c2ccccc2)sc2c1CCCC2	Apaf-1 act -362 | Rh110 act interf inactive | Apaf-1 act conf inactive
O=C(CCCCCn1c(=O)[nH]c2ccsc2c1=O)N1CCN(C2CCCCC2)CC1	Apaf-1 act -387 | Rh110 act interf inactive | Apaf-1 act conf inactive
COc1ccc(/C=C2/C(=O)N(c3ccccc3)N=C2C)cc1	none
C=C(C)C(=O)Nc1cccc(C2=NOC3(C2)C[C@H](C(N)=O)N(C(=O)/C=C/C)C3)c1 (stereo partly specified)	Apaf-1 act -280 | Rh110 act interf inactive | Apaf-1 act conf -126 | Apaf1 act interf inactive
O=S(=O)(Nc1cc(Sc2ncn[nH]2)c(O)c2ccccc12)c1ccccc1	none
C=C(C)C(=O)Nc1cccc(C2=NOC3(C2)C[C@@H](C(N)=O)N(C(=O)/C=C/CC)C3)c1 (stereo partly specified)	Apaf-1 act -205 | Rh110 act interf inactive | Apaf-1 act conf -114 | Apaf1 act interf inactive
CCCC[n+]1ccn(C2=C([O-])c3ccccc3C(=O)/C2=N\S(=O)(=O)c2ccc(Br)cc2)c1	none
Cc1cc(Cl)ccc1NC(=S)NC1CCCC1	Apaf-1 act -42.3 | Rh110 act interf inactive | Apaf-1 act conf inactive
CCOC(=O)N1CCC(N2Cc3cccc(C(=O)Nc4ccccc4OC)c3C2=O)CC1	Apaf-1 act -44.2 | Rh110 act interf inactive | Apaf-1 act conf inactive
COc1ccc(Cl)cc1C(=O)OCC(=O)NC1CCCC(C)C1C (stereo unspecified)	Apaf-1 act -41 | Rh110 act interf inactive | Apaf-1 act conf inactive
CCCCn1c(NC(=O)c2ccc(Br)o2)c(S(=O)(=O)c2ccccc2)c2nc3ccccc3nc21	none
CC[C@]12c3[nH]c4ccc(OC)cc4c3CCN1C(=O)C(CC(=O)NC/C=C(\C)CCC=C(C)C)C[C@@H]2C(=O)N1CCN(C(=O)c2ccco2)CC1 (stereo partly specified)	none
NC(=O)CSc1nc2c(sc3ccccc32)c(=O)n1CCCN1CCOCC1	Apaf-1 act -236 | Rh110 act interf inactive | Apaf-1 act conf inactive
CN(Cc1c(F)cccc1Cl)c1nnnn1-c1ccccc1	Apaf-1 act -64 | Rh110 act interf inactive | Apaf-1 act conf inactive
COc1cc(OC)c(NC2=CC(=O)C(=O)c3ccccc32)cc1Cl	none
C#CCOCCOCCOCCNc1nc(N2CCN(C(=O)C([C@@H](C)O)n3cc([C@@H](N)CCCCN)nn3)CC2)nc(N2CCN(C(=O)[C@H](CCCCN)n3cc([C@@H](N)CC(N)=O)nn3)CC2)n1 (stereo partly specified)	none
CCC(=O)Nc1ccccc1C(=O)N1CCCC1	Apaf-1 act -44 | Rh110 act interf inactive | Apaf-1 act conf inactive
CC1CC2(CCCCC2)N2C(=O)C(=O)c3cccc1c32 (stereo unspecified)	none
